# An excerpt weighted towards active compounds, which were near 2.5% of everything screened.
# SENP1 FRET inh = human SENP1 catalytic domain inhibitors, primary screen, biochemical, FRET, uHTS; inhibition, % at 10 µM; actives 0.21% (n = 360,000); recombinant SENP1 catalytic domain, CyPet-SUMO1-YPet FRET cleavage; Sentrin-specific protease 1 (Homo sapiens), Q9P0U3;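 active = inhibition at least 30% at 10 µM, raw YFP signal under a set limit, fluorescence ratio 0.5 to 1.5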;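 note: 0% = enzyme with DMSO and 100% = no enzyme wells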
#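 System: Recombinant human SENP1 catalytic domain, His6-tagged | Incubation: Enzyme reaction for 50 min at room temperature, dark | Medium: Tris pH 8 with BME, BSA, NP40 and catalase | Also added: 25 nM SUMO1 FRET substrate | Compound: 10 µM single point, 0.5% DMSO | Measured by: FRET fluorescence in CFP and YFP emission channels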
# SENP6 inh = SENP6 protease inhibitors, primary screen, biochemical, luminescence, uHTS. inhibition, % at 10 µM. actives 1.8% (n = 330,000). Recombinant SENP6 catalytic domain, aminoluciferin luminescence;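 active = inhibition above about 50% at the single tested dose, limit read from the data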;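 note: plate controls were DMSO wells with enzyme for no effect and DMSO wells lacking enzyme for full effect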
# Target sequence (Q9GZR1 628-1112 limits assumed): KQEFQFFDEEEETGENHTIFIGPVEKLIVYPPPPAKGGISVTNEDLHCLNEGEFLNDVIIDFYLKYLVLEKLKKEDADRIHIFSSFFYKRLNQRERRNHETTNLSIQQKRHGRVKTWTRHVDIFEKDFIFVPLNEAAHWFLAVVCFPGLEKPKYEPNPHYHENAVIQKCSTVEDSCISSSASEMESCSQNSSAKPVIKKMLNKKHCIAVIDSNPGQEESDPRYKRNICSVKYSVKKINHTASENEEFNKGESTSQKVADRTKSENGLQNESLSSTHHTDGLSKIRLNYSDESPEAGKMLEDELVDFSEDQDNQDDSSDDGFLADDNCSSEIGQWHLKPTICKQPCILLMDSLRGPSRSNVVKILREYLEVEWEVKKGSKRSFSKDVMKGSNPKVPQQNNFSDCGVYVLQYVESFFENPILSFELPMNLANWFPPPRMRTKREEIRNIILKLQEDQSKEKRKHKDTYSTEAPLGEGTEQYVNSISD
# SENP8 block-1 = human SENP8 protease inhibitors, primary screen, biochemical, fluorescence, Nedd8 protein substrate, uHTS. Sentrin-specific protease 8 (Homo sapiens), Q96LD8. recombinant SENP8. inhibition, % at 20 µM. actives 0.64% (n = 360,000). AID 602440, 2012; in the data active = inhibition mostly above about 40%, no sharp cut-off; inactive = mostly below about 27%
# SENP8 block-2 = SENP8 protease inhibitors, primary screen, biochemical, luminescence | Sentrin-specific protease 8 (Homo sapiens), Q96LD8 | AID 2540, 2010 | inhibition, % at 10 µM | actives 1.2% (n = 330,000) | purified SENP8, Z-RLRGG-aminoluciferin cleavage; in the data active = inhibition above about 50%
# SENP7 block = SENP7 protease inhibitors, primary screen, biochemical, luminescence, uHTS; Sentrin-specific protease 7 (Homo sapiens), Q9BQF6; recombinant SENP7, Z-RLRGG-aminoluciferin luminescence, 40 min; inhibition, % at 5 µM; actives 1.5% (n = 330,000); AID 434973, 2010;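 active = inhibition above about 50% at the single test dose, limit read from the data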;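 note: plate controls were DMSO with enzyme for no effect and no enzyme buffer wells for full effect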
# * hit, by the source's call; / = not tested or not shown.
SMILES,SENP1 FRET inh,SENP6 inh,SENP8 block-1,SENP8 block-2,SENP7 block
CCN1C(=O)/C(=C\C=C2/C=CC=CN2CC)SC1=S,8,6,29,0,7
CC1=NN(c2ccccc2)C(=O)/C1=C/C=C/C=C/N(C)C,33*,1,23,6,6
CC(C)c1ccc(S(=O)(=O)/N=C2\C=C(NS(=O)(=O)c3ccccc3)C(=O)c3ccccc32)cc1,3,/,62*,/,/
CCSc1nnc(NC(=O)c2ccccc2)s1,0,53*,-16,29,40
Cc1c(C(=O)O)oc2ccc(S(=O)(=O)N3CCC(C)CC3)cc12,-1,-3,13,-2,3
COc1ccc(N2CCN(S(=O)(=O)c3c(C)[nH]c(C)c3C(=O)N3CCCC3)CC2)cc1,1,-3,13,3,7
CCc1cccc(NC(=O)COC(=O)C2COc3ccccc3O2)c1 (stereo not drawn),3,/,4,/,/
O=S(=O)(Nc1cc(Sc2ncn[nH]2)c(O)c2ccccc12)c1ccccc1,3,79*,31,25,72*
CCCC[n+]1ccn(C2=C([O-])c3ccccc3C(=O)/C2=N\S(=O)(=O)c2ccccc2)c1,2,39,78*,29,28
c1ccc2c(c1)CCN(c1nc3cc4c(cc3s1)OCO4)C2,-80,88*,-82,94*,96*
CCCCNC(=O)C1(N2C(=O)c3ccccc3C2=O)CCCC1,2,/,16,/,/
CC(C)Oc1ccc(S(=O)(=O)N2CCOCC2)cc1NC(=O)CSC(=S)N1CCCC1,0,/,11,/,/
Cc1ccc(O)c(N=CC2=C(O)c3ccccc3C2=O)c1,42*,46,84*,22,29
CCOC(=O)c1nn(-c2ccccc2)c(=O)c2c(N)scc12,11,2,55*,0,-4
O=C(Nc1ccc(N2CCCCCC2)cc1)c1ccccc1Cl,-2,21,14,24,-2
O=C(N/N=C/c1ccc(Cl)cc1)c1n[nH]c2c1CCCC2,1,-8,4,-8,-5
CC(=O)Nc1cc(OC(C)=O)c2nonc2c1OC(C)=O,2,82*,33,70*,92*
C/C(=N/NC(=O)c1ccc(Br)o1)c1cccs1,-1,29,-4,10,30
Cc1cccc(NC(=O)/C=C/c2ccc(Cl)cc2)n1,4,84*,-1,68*,86*
CC1Cc2cc(/C=C3/SC(N4CCC(C(N)=O)CC4)=NC3=O)ccc2O1 (stereo not drawn),-5,-14,-71,-13,-8
O=[N+]([O-])c1ccc(Cl)c2c1C1C=CCC1C(c1ccccn1)N2 (stereo not drawn),5,9,42*,-6,0
O=c1cc(-c2ccccc2)oc2c1CCCC2,0,/,9,/,/
CC[n+]1ccccc1/C=C/c1ccc(N(C)C)cc1,87*,/,28,/,/
Nc1nc(CCl)nc(Nc2ccccc2)n1,0,-13,22,-15,6
O=C(O)c1ccc(-c2ccc(-c3ccccc3)cc2)s1,-13,99*,-299,97*,101*
SMILES,SENP1 FRET inh,SENP6 inh,SENP8 block-1,SENP8 block-2,SENP7 block
COc1ccc(C(=O)Nc2ccc3ccccc3n2)cc1OC,1,12,-43,-7,1
Nc1ccc2oc(C3CCCCC3)nc2c1,3,13,-87,0,8
CCc1c(O)nc2sc3ccccc3n2c1=O,2,-3,40*,1,0
Cc1occc1C(=O)N/N=C/c1ccc2c(c1)OCO2,1,100*,3,96*,99*
O=C(NCCO)c1ccc2nc(-c3ccco3)c(-c3ccco3)nc2c1,-29,56*,-192,37,23
N#C/C(=N\Nc1ccc(S(=O)(=O)N2CCCCC2)cc1)C(N)=S,5,1,45*,-2,1
CCN(CC)C(CNS(=O)(=O)c1ccc(Cl)cc1)c1ccccc1 (stereo not drawn),1,-13,5,1,0
CSCCC(C(=O)NCc1ccccc1)n1c(C2CCN(C(C)=O)CC2)nc2ccccc21 (stereo not drawn),3,/,13,/,/
CCc1c(C)nc(N2CCN(c3ccc(OC)cc3)CC2)[nH]c1=O,0,6,9,2,-8
Cc1ccc(S(=O)(=O)Nc2ccccc2OC(C(=O)OC(C)(C)C)C(=O)OC(C)(C)C)cc1,0,/,25,/,/
Cc1nnc(N/N=C\c2ccc(-c3cccc(C(=O)O)c3)o2)n1N,-9,52*,-360,25,5
Cc1cc(=O)[nH]c(N/N=C/c2cccs2)n1,1,0,7,-13,-6
Cc1ccc(N=Cc2cccc(O)c2O)c(C)c1,2,31,110*,7,6
CN1C(=O)/C(=C/c2ccc(O)c([N+](=O)[O-])c2)N(C)C1=S,1,91*,26,87*,83*
O=c1[nH]n2c(=O)c3c([nH]c2c1N=Nc1cccc(Cl)c1)CCC3,2,/,27,/,/
COC(=O)[C@@]12CCCCN1[C@H](c1ccc(-c3ccc4c(c3)OCO4)cc1)[C@H]1C(=O)N(C)C(=O)[C@H]12,0,-3,8,2,3
O=C1Cc2cc(O)ccc2O1,1,/,-3,/,/
CCCC(=O)Nc1nc2ccc(NC(=O)c3ccccc3F)cc2s1,1,7,12,-8,4
Cn1c(=O)c2c(nc(NCc3ccccc3)n2C)n(C)c1=O,2,1,10,-3,-4
O=[N+]([O-])c1ccc(S(=O)(=O)N/N=C/c2ccc3c(c2)OCO3)cc1,0,-5,12,3,-3
Nc1c(C(=O)NCc2ccc(F)cc2)c2nc3ccccc3nc2n1CCCN1CCOCC1,-33,78*,-250,80*,57*
CC(=O)N1C(=O)/C(=C2\SC(=S)N(c3c(C)n(C)n(-c4ccccc4)c3=O)C2=O)c2ccccc21,1,/,81*,/,/
CC12CCC(=O)N1C(C(=O)Nc1cc(S(=O)(=O)N3CCCCCC3)ccc1OCC(F)(F)F)CS2 (stereo not drawn),-1,-8,-3,-11,-10
Cc1onc(-c2ccccc2Cl)c1-c1nc(-c2ccncc2)no1,0,-12,12,-1,1
CCN1C(=O)C(=CC=CN(C)c2ccccc2)SC1=S,-31,/,62*,/,/
O=C1Nc2ccccc2N2CCCC12 (stereo not drawn),/,68*,/,24,13
COc1cc([N+](=O)[O-])cc(/C=N/NC(=O)c2ccc(C)nc2)c1O,-8,75*,27,58*,77*
O=C(CSc1nc2ccccc2c(=O)n1-c1cccc(C(F)(F)F)c1)NC1CC1,1,32,16,-10,1
CN(C)S(=O)(=O)c1ccc(C(=O)Nc2nc3ccccc3[nH]2)cc1,0,-18,-15,-12,1
